Measured values from the M2OR odorant receptor database.
Positions count from the first letter of the chain named.

How the values were obtained:
Details in all cases: stereoisomer not certain
OR52D1 (Homo sapiens) = molecular target: T1, OR52D1 (Homo sapiens) (UniProt Q9H346)
T1 sequence (whole entry): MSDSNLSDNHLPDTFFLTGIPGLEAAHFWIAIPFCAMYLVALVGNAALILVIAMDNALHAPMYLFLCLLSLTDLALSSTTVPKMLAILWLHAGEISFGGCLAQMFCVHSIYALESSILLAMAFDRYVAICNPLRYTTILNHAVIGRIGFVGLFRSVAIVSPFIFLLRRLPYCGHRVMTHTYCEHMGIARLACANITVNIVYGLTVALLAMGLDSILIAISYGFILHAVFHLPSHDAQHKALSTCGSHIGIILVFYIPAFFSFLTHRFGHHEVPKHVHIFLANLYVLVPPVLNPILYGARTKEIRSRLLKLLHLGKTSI
Outline: (§1)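 Each receptor–molecule pair is labelled responsive or non-responsive (inactive) according to whether the original authors judged the measured signal statistically different from baseline. The data were taken from the main text and supplementary material of published papers and checked for typos and inconsistencies. Assay methods differed by source, with transient luciferase assays in mammalian cell lines being common.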

OR52A5 (Homo sapiens) = molecular target: T2, OR52A5 (Homo sapiens) (UniProt Q9H2C5)
T2 sequence (whole entry): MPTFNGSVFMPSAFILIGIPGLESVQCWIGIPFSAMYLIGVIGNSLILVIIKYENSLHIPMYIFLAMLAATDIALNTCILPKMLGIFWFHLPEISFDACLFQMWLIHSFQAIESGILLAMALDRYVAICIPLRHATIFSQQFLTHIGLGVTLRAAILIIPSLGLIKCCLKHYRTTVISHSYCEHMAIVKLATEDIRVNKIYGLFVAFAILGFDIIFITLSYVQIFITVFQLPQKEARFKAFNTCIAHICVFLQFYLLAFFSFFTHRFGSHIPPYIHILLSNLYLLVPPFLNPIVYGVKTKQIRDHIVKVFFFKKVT
Outline: as §1

OR52B2 (Homo sapiens) = molecular target: T3, OR52B2 (Homo sapiens) (UniProt Q96RD2)
T3 sequence (whole entry): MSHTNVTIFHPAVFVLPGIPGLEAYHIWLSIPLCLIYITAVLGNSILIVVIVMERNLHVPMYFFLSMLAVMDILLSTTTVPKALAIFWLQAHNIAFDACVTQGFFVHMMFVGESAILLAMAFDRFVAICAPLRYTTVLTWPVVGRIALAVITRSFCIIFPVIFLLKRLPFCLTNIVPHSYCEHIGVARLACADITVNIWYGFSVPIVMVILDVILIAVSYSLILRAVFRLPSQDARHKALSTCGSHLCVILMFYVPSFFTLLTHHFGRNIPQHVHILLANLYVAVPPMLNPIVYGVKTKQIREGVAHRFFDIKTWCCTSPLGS
Outline: as §1

OR52B4 (Homo sapiens) = molecular target: T4, OR52B4 (Homo sapiens) (UniProt Q8NGK2)
T4 sequence (whole entry): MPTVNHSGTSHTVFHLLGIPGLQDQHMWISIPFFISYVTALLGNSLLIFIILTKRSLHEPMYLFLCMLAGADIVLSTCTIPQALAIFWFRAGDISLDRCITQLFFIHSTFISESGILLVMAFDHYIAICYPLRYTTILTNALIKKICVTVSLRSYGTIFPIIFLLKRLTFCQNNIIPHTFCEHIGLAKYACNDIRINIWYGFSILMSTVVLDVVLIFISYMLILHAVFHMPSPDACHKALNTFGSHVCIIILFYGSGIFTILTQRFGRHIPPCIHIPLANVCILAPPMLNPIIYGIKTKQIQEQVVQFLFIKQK
Outline: as §1

OR52B6 (Homo sapiens) = molecular target: T5, OR52B6 (Homo sapiens) (UniProt Q8NGF0)
T5 sequence (whole entry): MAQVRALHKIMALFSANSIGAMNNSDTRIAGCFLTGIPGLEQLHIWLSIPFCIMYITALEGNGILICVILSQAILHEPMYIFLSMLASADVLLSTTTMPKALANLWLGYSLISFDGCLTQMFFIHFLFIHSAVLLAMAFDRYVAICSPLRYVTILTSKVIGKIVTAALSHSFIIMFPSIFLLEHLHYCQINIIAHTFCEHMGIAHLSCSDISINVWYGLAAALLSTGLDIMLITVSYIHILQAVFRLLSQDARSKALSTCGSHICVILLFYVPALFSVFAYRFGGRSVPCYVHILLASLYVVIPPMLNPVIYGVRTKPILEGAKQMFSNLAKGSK
Outline: as §1

OR52E1 (Homo sapiens) = OR52E1 (Homo sapiens) (UniProt Q8NGJ3)
Outline: as §1

OR52E2 (Homo sapiens) = OR52E2 (Homo sapiens) (UniProt Q8NGJ4)
Outline: as §1

OR52E4 (Homo sapiens) = OR52E4 (Homo sapiens) (UniProt Q8NGH9)
Outline: as §1

OR52E6 (Homo sapiens) = OR52E6 (Homo sapiens) (UniProt Q96RD3)
Outline: as §1

OR52I1 (Homo sapiens) = molecular target: T6, OR52I1 (Homo sapiens) (UniProt Q8NGK6)
T6 sequence (whole entry): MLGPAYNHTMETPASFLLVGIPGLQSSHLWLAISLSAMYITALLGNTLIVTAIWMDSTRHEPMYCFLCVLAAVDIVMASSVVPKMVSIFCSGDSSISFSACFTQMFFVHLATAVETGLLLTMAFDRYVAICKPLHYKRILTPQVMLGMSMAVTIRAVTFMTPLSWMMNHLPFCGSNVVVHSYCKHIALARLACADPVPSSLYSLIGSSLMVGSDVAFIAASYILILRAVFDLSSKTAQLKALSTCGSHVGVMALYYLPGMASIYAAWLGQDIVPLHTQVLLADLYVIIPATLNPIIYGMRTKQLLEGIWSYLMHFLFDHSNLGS
Outline: as §1

OR52I2 (Homo sapiens) = molecular target: T7, OR52I2 (Homo sapiens) (UniProt Q8NH67)
T7 sequence (whole entry): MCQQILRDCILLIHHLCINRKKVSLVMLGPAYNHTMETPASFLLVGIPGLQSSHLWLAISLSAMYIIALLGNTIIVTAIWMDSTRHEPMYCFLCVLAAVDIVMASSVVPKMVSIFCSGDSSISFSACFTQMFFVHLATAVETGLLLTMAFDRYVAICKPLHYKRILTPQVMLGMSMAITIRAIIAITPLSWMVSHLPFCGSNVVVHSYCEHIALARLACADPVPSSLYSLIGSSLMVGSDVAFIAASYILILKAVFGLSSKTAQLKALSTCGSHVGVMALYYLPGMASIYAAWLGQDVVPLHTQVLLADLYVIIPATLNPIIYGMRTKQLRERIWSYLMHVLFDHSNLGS
Outline: as §1

OR52J3 (Homo sapiens) = OR52J3 (Homo sapiens) (UniProt Q8NH60)
Outline: as §1

OR52K1 (Homo sapiens) = molecular target: T8, OR52K1 (Homo sapiens) (UniProt Q8NGK4)
T8 sequence (whole entry): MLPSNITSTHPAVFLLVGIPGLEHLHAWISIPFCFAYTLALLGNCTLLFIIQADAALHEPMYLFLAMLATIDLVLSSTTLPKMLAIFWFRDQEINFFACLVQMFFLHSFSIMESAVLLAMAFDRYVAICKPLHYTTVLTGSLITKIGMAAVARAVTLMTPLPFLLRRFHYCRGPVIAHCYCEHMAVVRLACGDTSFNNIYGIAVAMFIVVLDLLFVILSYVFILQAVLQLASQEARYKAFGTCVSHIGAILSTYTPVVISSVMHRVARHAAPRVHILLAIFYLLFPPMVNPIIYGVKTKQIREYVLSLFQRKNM
Outline: as §1

OR52K2 (Homo sapiens) = molecular target: T9, OR52K2 (Homo sapiens) (UniProt Q8NGK3)
T9 sequence (whole entry): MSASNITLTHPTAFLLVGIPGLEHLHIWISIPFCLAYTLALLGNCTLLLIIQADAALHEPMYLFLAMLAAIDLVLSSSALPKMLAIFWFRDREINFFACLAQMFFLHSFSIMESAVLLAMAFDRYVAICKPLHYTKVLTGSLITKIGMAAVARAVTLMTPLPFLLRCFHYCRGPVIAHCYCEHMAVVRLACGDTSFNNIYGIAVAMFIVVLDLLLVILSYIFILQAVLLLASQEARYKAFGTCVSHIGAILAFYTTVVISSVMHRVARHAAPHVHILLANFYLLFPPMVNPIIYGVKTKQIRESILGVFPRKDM
Outline: as §1

OR52L1 (Homo sapiens) [1] = molecular target: T10, OR52L1 (Homo sapiens) (UniProt Q8NGH7)
T10 sequence (whole entry): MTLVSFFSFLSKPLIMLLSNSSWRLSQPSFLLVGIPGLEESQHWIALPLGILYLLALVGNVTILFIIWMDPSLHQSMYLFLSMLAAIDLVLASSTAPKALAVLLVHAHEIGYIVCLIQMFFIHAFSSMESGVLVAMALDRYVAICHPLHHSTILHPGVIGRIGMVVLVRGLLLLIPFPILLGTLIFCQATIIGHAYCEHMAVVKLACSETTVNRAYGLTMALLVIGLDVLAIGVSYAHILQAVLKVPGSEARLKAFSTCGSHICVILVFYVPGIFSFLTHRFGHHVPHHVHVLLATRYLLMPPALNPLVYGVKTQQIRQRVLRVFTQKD
Outline: as §1

OR52M1 (Homo sapiens) = molecular target: T11, OR52M1 (Homo sapiens) (UniProt Q8NGK5)
T11 sequence (whole entry): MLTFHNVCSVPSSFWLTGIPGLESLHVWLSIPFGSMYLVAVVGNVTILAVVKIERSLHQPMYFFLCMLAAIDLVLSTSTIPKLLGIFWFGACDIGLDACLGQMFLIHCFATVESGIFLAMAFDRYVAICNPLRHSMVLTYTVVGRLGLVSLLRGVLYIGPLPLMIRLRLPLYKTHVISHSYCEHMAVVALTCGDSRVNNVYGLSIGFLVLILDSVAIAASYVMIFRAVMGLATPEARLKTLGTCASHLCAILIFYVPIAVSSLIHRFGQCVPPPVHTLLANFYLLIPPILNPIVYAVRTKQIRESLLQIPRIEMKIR
Outline: as §1

OR52N1 (Homo sapiens) = molecular target: T12, OR52N1 (Homo sapiens) (UniProt Q8NH53)
T12 sequence (whole entry): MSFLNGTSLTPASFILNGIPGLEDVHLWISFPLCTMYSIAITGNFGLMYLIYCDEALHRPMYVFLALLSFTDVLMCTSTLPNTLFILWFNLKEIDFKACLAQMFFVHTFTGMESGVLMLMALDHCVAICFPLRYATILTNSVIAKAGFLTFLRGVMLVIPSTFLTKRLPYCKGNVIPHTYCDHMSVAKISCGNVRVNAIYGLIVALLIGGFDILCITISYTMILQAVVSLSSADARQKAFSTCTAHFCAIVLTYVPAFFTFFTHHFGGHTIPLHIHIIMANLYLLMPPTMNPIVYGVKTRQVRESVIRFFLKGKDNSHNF
Outline: as §1

OR52N2 (Homo sapiens) = molecular target: T13, OR52N2 (Homo sapiens) (UniProt Q8NGI0)
T13 sequence (whole entry): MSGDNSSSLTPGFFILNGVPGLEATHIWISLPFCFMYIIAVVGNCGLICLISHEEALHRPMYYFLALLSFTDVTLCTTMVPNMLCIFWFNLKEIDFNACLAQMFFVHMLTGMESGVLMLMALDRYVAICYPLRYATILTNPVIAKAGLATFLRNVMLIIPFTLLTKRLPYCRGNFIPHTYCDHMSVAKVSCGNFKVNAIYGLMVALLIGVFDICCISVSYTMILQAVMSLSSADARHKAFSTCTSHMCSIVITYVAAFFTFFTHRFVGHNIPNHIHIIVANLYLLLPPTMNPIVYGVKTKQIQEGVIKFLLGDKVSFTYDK
Outline: as §1

OR52E5 (Homo sapiens) = OR52E5 (Homo sapiens) (UniProt Q8NH55)
Outline: as §1

OR52L1 (Homo sapiens) [2] = molecular target: T14, OR52L1 (Homo sapiens) (UniProt Q8NGH7); remark: listed apart in the source
T14 sequence (whole entry): T10 sequence (whole entry) with R140C, R161C, T183K, R297W
Outline: as §1
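Further: active if original authors judged signal statistically different from baseline.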

OR52J3 (Homo sapiens), sequence (Q8NH60 whole entry): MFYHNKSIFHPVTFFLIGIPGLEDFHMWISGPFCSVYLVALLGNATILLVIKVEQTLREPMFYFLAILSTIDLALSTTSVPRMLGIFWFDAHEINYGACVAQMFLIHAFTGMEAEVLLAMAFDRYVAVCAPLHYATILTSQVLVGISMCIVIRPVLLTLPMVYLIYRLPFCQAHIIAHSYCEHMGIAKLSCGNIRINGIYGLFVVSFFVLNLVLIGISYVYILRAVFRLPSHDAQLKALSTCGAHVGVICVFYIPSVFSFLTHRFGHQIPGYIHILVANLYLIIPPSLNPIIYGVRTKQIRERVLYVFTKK
OR52E5 (Homo sapiens), sequence (Q8NH55 whole entry): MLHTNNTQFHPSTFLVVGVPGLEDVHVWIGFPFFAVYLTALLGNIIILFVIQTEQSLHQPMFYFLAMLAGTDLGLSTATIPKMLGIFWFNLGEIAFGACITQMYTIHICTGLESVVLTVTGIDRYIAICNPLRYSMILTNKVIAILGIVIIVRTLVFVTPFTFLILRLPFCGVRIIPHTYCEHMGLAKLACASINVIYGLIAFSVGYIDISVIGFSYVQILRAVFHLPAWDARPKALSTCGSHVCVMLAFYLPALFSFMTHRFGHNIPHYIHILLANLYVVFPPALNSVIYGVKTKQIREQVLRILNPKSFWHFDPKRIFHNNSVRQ
OR52E2 (Homo sapiens), sequence (Q8NGJ4 whole entry): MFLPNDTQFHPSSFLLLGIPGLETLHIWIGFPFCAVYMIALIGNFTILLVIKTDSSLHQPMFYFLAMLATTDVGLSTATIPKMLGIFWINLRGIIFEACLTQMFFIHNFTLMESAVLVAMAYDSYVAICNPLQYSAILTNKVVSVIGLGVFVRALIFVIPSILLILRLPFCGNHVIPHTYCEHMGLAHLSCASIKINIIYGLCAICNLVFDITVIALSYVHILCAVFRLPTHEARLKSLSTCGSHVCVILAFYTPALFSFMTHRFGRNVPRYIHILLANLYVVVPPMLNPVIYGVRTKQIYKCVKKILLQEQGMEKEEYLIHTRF
OR52E4 (Homo sapiens), sequence (Q8NGH9 whole entry): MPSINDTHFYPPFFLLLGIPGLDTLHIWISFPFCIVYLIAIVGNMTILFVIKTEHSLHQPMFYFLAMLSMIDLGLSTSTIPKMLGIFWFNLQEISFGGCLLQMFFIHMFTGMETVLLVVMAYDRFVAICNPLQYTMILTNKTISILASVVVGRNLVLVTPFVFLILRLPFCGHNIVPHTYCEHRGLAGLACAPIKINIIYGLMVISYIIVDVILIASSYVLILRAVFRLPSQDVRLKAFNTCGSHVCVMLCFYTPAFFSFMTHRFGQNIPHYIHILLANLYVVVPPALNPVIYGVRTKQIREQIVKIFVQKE
OR52E6 (Homo sapiens), sequence (Q96RD3 whole entry): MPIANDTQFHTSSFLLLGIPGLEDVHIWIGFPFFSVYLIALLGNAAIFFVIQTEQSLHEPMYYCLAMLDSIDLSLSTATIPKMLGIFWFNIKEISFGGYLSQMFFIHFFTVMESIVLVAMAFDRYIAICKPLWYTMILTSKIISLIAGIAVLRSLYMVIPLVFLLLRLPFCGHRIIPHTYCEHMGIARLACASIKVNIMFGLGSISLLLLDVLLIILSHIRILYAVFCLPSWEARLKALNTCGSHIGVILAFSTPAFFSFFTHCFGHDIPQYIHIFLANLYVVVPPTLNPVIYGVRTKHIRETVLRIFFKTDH
OR52E1 (Homo sapiens), sequence (Q8NGJ3 whole entry): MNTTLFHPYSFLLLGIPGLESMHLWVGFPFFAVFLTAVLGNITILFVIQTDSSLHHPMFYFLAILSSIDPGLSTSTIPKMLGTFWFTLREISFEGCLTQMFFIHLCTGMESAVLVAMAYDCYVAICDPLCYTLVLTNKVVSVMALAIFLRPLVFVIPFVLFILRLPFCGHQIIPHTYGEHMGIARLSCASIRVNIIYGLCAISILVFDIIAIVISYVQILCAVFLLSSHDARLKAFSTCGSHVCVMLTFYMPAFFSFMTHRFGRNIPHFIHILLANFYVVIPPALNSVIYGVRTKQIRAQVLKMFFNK

SMILES	odorant receptor agonist call (OR52D1 (Homo sapiens))	odorant receptor agonist call (OR52A5 (Homo sapiens))	odorant receptor agonist call (OR52B2 (Homo sapiens))	odorant receptor agonist call (OR52B4 (Homo sapiens))	odorant receptor agonist call (OR52B6 (Homo sapiens))	odorant receptor agonist call (OR52E1 (Homo sapiens))	odorant receptor agonist call (OR52E2 (Homo sapiens))	odorant receptor agonist call (OR52E4 (Homo sapiens))	odorant receptor agonist call (OR52E6 (Homo sapiens))	odorant receptor agonist call (OR52I1 (Homo sapiens))	odorant receptor agonist call (OR52I2 (Homo sapiens))	odorant receptor agonist call (OR52J3 (Homo sapiens))	odorant receptor agonist call (OR52K1 (Homo sapiens))	odorant receptor agonist call (OR52K2 (Homo sapiens))	odorant receptor agonist call (OR52L1 (Homo sapiens) [1])	odorant receptor agonist call (OR52M1 (Homo sapiens))	odorant receptor agonist call (OR52N1 (Homo sapiens))	odorant receptor agonist call (OR52N2 (Homo sapiens))	odorant receptor agonist call (OR52E5 (Homo sapiens))	odorant receptor agonist call (OR52L1 (Homo sapiens) [2])
CCCCC(O)CCC (stereo unspecified)	inactive																			
CC1=C(O)C(=O)OC1C (stereo unspecified)	inactive	inactive	inactive	inactive	inactive	inactive	inactive	inactive	inactive	inactive	inactive	inactive	inactive	inactive	inactive	inactive	inactive	inactive		
CCCCCC(=O)C(C)C(C)=O (stereo unspecified)	inactive	inactive	inactive	inactive	inactive		inactive	inactive	inactive	inactive	inactive	inactive	inactive	inactive		inactive	inactive	inactive	inactive	inactive
CC(=O)C(C)O (stereo unspecified)	active																			
CCCCC(S)C(C)CO (stereo unspecified)	inactive	active	inactive	inactive	inactive		inactive	inactive	inactive	inactive	inactive	inactive	inactive	inactive		inactive	inactive	inactive	inactive	active
CC1=NC(C)C(C)S1 (stereo unspecified)	inactive	inactive	inactive	inactive	inactive	inactive	inactive	inactive	inactive	inactive	inactive	inactive	inactive	inactive	inactive	inactive	inactive	inactive		
CCCCCCCCC(=O)O	active		inactive																	
CC1=C(O)C(=O)C(C)O1 (stereo unspecified)	inactive	inactive	inactive	inactive	inactive	inactive	inactive	inactive	inactive	inactive	inactive	inactive	inactive	inactive	inactive	inactive	inactive	inactive		
CCCC(S)CCOC(C)=O (stereo unspecified)	inactive	inactive	inactive	inactive	inactive	inactive	inactive	inactive	inactive	inactive	inactive	inactive	inactive	inactive	inactive	inactive	inactive	inactive		
CCCCCCCCCCCC(=O)O	inactive																			
CCCC(=O)SC	active																			
CCC1OC(C)=C(O)C1=O (stereo unspecified)	inactive	inactive	inactive	inactive	inactive	inactive	inactive	inactive	inactive	inactive	inactive	inactive	inactive	inactive	inactive	inactive	inactive	inactive		
CC(=O)c1c(C)c([N+](=O)[O-])c(C(C)(C)C)c([N+](=O)[O-])c1C	inactive	inactive	inactive	inactive	inactive	inactive	inactive	inactive	inactive	inactive	inactive	inactive	inactive	inactive		inactive	inactive	inactive	inactive	inactive
